Screening data (PubChem BioAssay)
A selection: hits, their analogues and other compounds. The true share with any hit is near 2.2%.
RBBP9 inh: human RBBP9 hydrolase inhibition | O75884 | recombinant RBBP9, FP-Rh probe fluorescence polarization | inhibition, % at 7.94 µM | 0.2% of 220,000 active | AID 1515;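 active means inhibition above the campaign mean of all tested compounds plus 3 SD, cut at about 14% in these data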;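 further: plate controls were DMSO wells with RBBP9 for no effect and wells lacking RBBP9 protein for full effect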
Target sequence (O75884 whole entry, looked up): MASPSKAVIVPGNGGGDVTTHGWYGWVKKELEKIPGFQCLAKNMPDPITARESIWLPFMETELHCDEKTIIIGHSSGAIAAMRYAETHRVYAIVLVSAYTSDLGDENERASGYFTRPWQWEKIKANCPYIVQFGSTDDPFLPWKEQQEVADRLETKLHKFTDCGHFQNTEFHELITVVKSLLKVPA
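Test system – recombinant human RBBP9 · Input – RBBP9 2.5 µM in dispensing solution, pre-mixing · Medium – Tris buffer pH 8.0, NaCl, Pluronic · Schedule – preincubation 30 min plus labeling 45 min at 25 °C · Measured by – fluorescence polarization · Measure – % inhibition · Controls – DMSO and no-protein wells · Replicates – one well per compound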
Insulin prom up: MIN6 insulin promoter up-regulation; z-score at 5 µM; 0.3% of 190,000 active; AID 1625; MIN6 insulin promoter-GFP reporter, high-content imaging; hits give high values;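 active means z-score above 3 at 5 µM with at least 500 cells counted in the well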
Hsp70 act: Hsp70 transcriptional activation, primary screen; activation, % at 10 µM; HeLa Hsp70 promoter luciferase reporter, luminescence; scaled: vehicle 0, proteasome-inhibitor control 100%; 0.04% of 200,000 active;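 active means activation above the mean across all tested compounds plus 3 SD, cutoff set per campaign, cut at about 5.5% in these data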;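 further: 100% = MG132 at 30 µM as the positive control and 0% = DMSO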
Mdm2 ligase inh: Mdm2 E3 ligase (human) inhibition; Q00987; cell-based MDM2 ubiquitination luciferase reporter, 2 h; 0 = plate control, 100 = twice control, blank-subtracted; signal enhancement, % at 5 µM; 0.11% of 210,000 active; AID 1230;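 active means signal enhancement of 30% or more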;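 further: luminescence tracks abundance of the self-degrading MDM2-luciferase fusion protein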
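Material: Stable MDM2–luciferase fusion reporter cells | Amount: 2000 cells seeded into each well | Dosing: One concentration, 5 µM, with 0.2% DMSO | Incubation: 4 h cell settling then 2 h compound exposure, 37 °C | Measured by: Luciferase luminescence | Read-out basis: % enhancement relative to plate controls after blank subtraction | Benchmarks: Control and blank well means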
Wee1 stabilizer: blocks degradation of human Wee1 kinase | P30291 | AID 1321 | reporter increase, % at 5 µM | 1.2% of 220,000 active | HeLa Luc-Wee1K328M stability, luciferase luminescence; 100% = proteasome inhibitor MG132 effect;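 active means activation above the mean of all tested compounds plus 3 SD, set per screening run, cut at about 8.8% in these data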;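 further: cells exposed to compound for 20 h before luminescence read; 0% = DMSO alone and 100% = MG132 at 30 µM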
Insulin prom inh: TRM-6 insulin promoter activity inhibition; TRM-6 cells, insulin promoter-eGFP reporter, imaging; reporter expression induced with tamoxifen; inhibition, % at 2 µM; 0.9% of 130,000 active;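 active means inhibition above the mean plus 3 SD, with well images judged a real hit on visual review, cut at about 60% in these data, passing the limit was not always enough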
Wee1 degr conf: human Wee1 degradation inhibition, confirmation. 4% of 1,100 active. shares compounds with Wee1 stabilizer. activation, % at 5 µM. HeLa Luc-Wee1K328M degradation, luminescence; vehicle 0%, proteasome-blocked wells 100%; in the data active means activation above about 8.9%
The depositor's hits bear a star; . = no result shown.

SMILES	RBBP9 inh	Insulin prom up	Hsp70 act	Mdm2 ligase inh	Wee1 stabilizer	Insulin prom inh	Wee1 degr conf
O=C(NCCCN1CCCCC1)C1(S(=O)(=O)c2ccc(Cl)cc2)CC1	-6	.	0	-5	-1	.	.
CC1(C)Cc2c(C#N)c(NCCO)nc(-c3ccco3)c2CO1	2	.	.	1	18*	.	1
CCOC(=O)c1cccc(NS(=O)(=O)c2cnc[nH]2)c1	1	0.23	0	-18	-2	.	.
O=C(O)c1ccc2nc3c(nc2c1)-c1ccccc1C3=O	-5	0.29	0	0	17*	-6	5
COc1ccc(-c2nnc3sc(COc4ccccc4)nn23)cc1	-11	0.09	0	-5	0	-15	.
CC(=O)Nc1ccc(NC(=O)C2CCN(C(=O)c3cccs3)CC2)cc1	-3	-0.02	0	4	-1	.	.
CCN(CC)c1cc(C)c(C#N)c2nc3ccccc3n12	-8	-0.47	.	-6	0	.	.
Cc1ccc2nc(N(CCCN(C)C)C(=O)c3cc4ccccc4oc3=O)sc2c1	-9	-0.46	0	-3	15*	-21	-2
Cc1c(NC(=S)NC(C)(C)C)c(=O)n(-c2ccccc2)n1C	-4	0.01	0	3	14*	-17	-2
O=c1cc(/C=C/c2ccccc2)oc2c1ccc1ccccc12	-13	.	0	-1	11*	.	7
O=C(Nc1cccc(Cl)c1)Nc1nnc(CSCCOc2ccc(Cl)cc2)s1	-6	.	0	-27	-5	-7	.
COc1ccc(-c2nc(NC(=O)c3n[nH]c(=O)c4ccccc34)sc2C)cc1	-8	-1.7	0	-11	32*	14	-3
O=C1CS/C(=N/N=C/c2ccco2)N1Cc1ccc(F)cc1	-9	0.39	.	-2	1	.	.
CN(C)C(=S)N=Nc1[nH]c2ccccc2c1O	-4	-5.6	0	1	11*	.	-1
O=C(CN1N=C(c2ccccc2)CCC1=O)NCc1ccccc1	-3	.	0	-15	2	-8	.
COc1ccc(NC(=O)CCN2C(=O)C3C4CCC(C4)C3C2=O)cc1 (stereo not given)	-15	0.35	0	-9	12*	-8	3
COc1ccc(-c2cc(=Nc3ccc(C)cc3)c3ccccc3o2)cc1	-6	0.01	0	5	-1	0	.
COc1cc(/C=N/NC(=O)c2cc(C3CC3)[nH]n2)ccc1O	-1	-0.06	.	-7	12*	.	-1
O=C(CS(=O)(=O)Cc1ccccc1)NCc1ccco1	-10	0.25	0	-4	0	33	.
O=C(CN1CCN(Cc2ccccc2)CC1)N/N=C/C=C/c1ccco1	-8	0.34	0	-7	0	.	.
O=C(N/N=C\C=C\c1ccc2c(c1)OCO2)c1cccnc1	-4	-0.31	0	-4	2	-42	.
CCCCOC(=O)CSc1nc2ccccc2o1	6	0.22	.	-12	12*	.	3
COc1ccc(C(c2nnnn2C2CCCC2)N2CCC(C)CC2)c(OC)c1 (stereo not given)	-6	-1.4	0	-3	41*	14	-1
N#CC1(c2ccc(NC(=O)c3ccccc3F)cc2)CCCC1	-5	-0.47	0	-32	0	.	.
Cn1nnc(NC(=O)c2cccc([N+](=O)[O-])c2)n1	-2	0.12	.	-6	-3	.	.
SMILES	RBBP9 inh	Insulin prom up	Hsp70 act	Mdm2 ligase inh	Wee1 stabilizer	Insulin prom inh	Wee1 degr conf
COc1ccc([N+](=O)[O-])cc1NC(=O)CCN1CCN(CCO)CC1	3	-0.07	0	-18	19*	7	-2
O=C(/C=N\O)NCCCNCc1ccccc1	-1	-0.08	-1	-21	16*	.	1
Cc1cc(C)c(S(=O)(=O)NCCOc2ccccc2)c(C)c1-n1cnnn1	-1	-0.34	0	1	3	.	.
CC(NC(=O)c1ccc(C(F)(F)F)cc1)C(c1ccccc1)N1CCOCC1 (stereo not given)	3	-0.94	0	-8	-1	.	.
CCOC(=O)C1(CC2CCCCO2)CCN(C(=O)Nc2ccccc2CC)CC1 (stereo not given)	-10	-0.04	0	-14	-2	.	.
O=C(Cn1nc(-c2ccccc2Cl)ccc1=O)Nc1ccccc1-c1ccccc1	-11	0.54	0	-3	25*	-58	2
CC(=O)Nc1ccc(/C=N/Nc2nc3ccccc3s2)cc1	4	-0.24	.	-20	13*	.	10*
